Data set [1] is described as follows: Plasma concentrations in CAD patients after oral Plavix 75 mg. The format is in vivo. As to conditions: human. The method, boiled down:
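Venous blood (3 mL) from CAD patients was drawn into EDTA/DTT tubes before dosing and at 0.5, 1, 2, 2.5, 3, 3.5, 6, 8, 12 and 24 h after dosing. MPB (500 mmol/L stock) was added at once, then spun 16 000 g for 10 min and held at −80 °C. Read-out was LC-MS/MS on C18 at 40 °C, 0.1% formic acid:acetonitrile (1:19), 1 mL/min. Thiol metabolite was measured as derivative. Calibration used peak area with internal standard, weighted 1/x2. Mean±SD, n=3.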

The subject of another data set is carboxylesterases. As to conditions: cited from earlier work.
The test system of a further data set is CYP2C19. To be noted: cited from earlier work.
Data set [2] is classed as in vitro ADME, human. As to conditions: mean±SD; for Found, after three-thaw cycles / Found, at –80 °C for 45 days / Found, plasma at room temperature for 8 hours: human plasma; for Found, extract at room temperature for 8 hours / Found, extract in the auto-sampler at 4 °C for 24 hours: plasma extract.
Data set [3] is described as follows: Stability of stock solutions in acetonitrile. As to conditions: in acetonitrile at −20 °C. The format is physicochemical. The method, boiled down: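 Separate acetonitrile stocks were made: 10 μg/mL for each analyte and 1 mg/mL for the internal standard. They were vortexed, briefly sonicated and stored at −20 °C. Analyte stability was examined after 2 months at −20 °C. Read-out was LC-MS/MS quantification.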

Each structure is given as a SMILES string. Like-named read-outs stand apart in the source and are kept apart here.

As to `COC(=O)[C@H](c1ccccc1Cl)N1CCc2sccc2C1` [Clopidogrel, (+)-(S)-methyl 2-(2-chlorophenyl)-2-(6,7-dihydrothieno[3,2-c]pyridine-5(4H)-yl)acetate], in data set [1], the concentration peaked (Cmax) at 17 ng/mL. Further, in the data set with carboxylesterases, the “Portion hydrolyzed into inactive metabolites by carboxylesterases” value is “approximately 85%”. Besides, the “Contribution of CYP2C19 to metabolism, second step” value in the data set on CYP2C19 (2-Oxo-CLP to active metabolite) is reported as 20%. For the same compound, the “Contribution of CYP2C19 to metabolism, first step” value in the data set with CYP2C19 (clopidogrel metabolized to 2-Oxo-CLP) is 45%. Besides, in data set [2] (added 0.2 ng/mL), the “Found, after three-thaw cycles” value is 0.2 ± 0.0 ng/mL; the “Found, at –80 °C for 45 days” value was determined as 0.2 ± 0.0 ng/mL; the “Found, plasma at room temperature for 8 hours” value amounted to 0.2 ± 0.0 ng/mL; the “Found, extract at room temperature for 8 hours” value worked out at 0.2 ± 0.0 ng/mL. For the same compound, in data set [2] (added 0.2 ng/mL), the “Found, extract in the auto-sampler at 4 °C for 24 hours” value was 0.2 ± 0.0 ng/mL. Besides, in data set [2] (added 10 ng/mL), the “Found, after three-thaw cycles” value is 10.1 ± 0.8 ng/mL; the “Found, at –80 °C for 45 days” value came out at 10.1 ± 0.2 ng/mL; the “Found, plasma at room temperature for 8 hours” value came out at 10.4 ± 0.8 ng/mL; the “Found, extract at room temperature for 8 hours” value was determined as 10.0 ± 1.4 ng/mL. In addition, the “Found, extract in the auto-sampler at 4 °C for 24 hours” value in data set [2] (added 10 ng/mL) stood at 10.0 ± 0.8 ng/mL. The “Time stock solutions were stable” value in data set [3] is given as “at least 2 months”.

With `CC#C[C@]1(O)CC[C@H]2[C@@H]3CCC4=CC(=O)CCC4=C3[C@@H](c3ccc(N(C)C)cc3)C[C@@]21C` [IS, Mifepristone], the “Time stock solutions were stable” value in data set [3] is “at least 2 months”.

(Values after PMC9002156 (Journal of Biomedical Research, 2022).)
